Source: ChEMBL document CHEMBL3232790, “Identification of a new series of amides as non-covalent proteasome inhibitors” (Eur J Med Chem, 2014)
The source made the active and inactive calls. The rule behind the calls is not given here.

Assays:
[1] = molecular target: T1, Proteasome component C5 (Homo sapiens) (UniProt P20618); assay: Inhibition of caspase-like activity of human 20S proteasome beta 1 subunit assessed as Cbz-Leu-Leu-Glu-AMC substrate hydrolysis at 20 uM after 10 mins by fluorometric analysis
T1 sequence (whole entry): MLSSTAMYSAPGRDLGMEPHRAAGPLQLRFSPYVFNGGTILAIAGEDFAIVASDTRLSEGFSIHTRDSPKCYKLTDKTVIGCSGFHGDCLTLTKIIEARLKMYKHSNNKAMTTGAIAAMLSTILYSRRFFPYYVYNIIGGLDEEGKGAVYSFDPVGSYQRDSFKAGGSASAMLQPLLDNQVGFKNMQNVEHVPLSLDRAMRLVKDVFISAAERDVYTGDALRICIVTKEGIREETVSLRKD
In short: (§1)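 Single-concentration preliminary screen of human 20S proteasome activity. An equivalent amount of DMSO served as negative control. AMC release read by fluorescence at 30 °C (ex 380/em 460 nm). Percent inhibition was recorded, and at least 40% inhibition triggered full Ki assays.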

[2] = molecular target: Cathepsin B (Homo sapiens) (UniProt P07858); assay: Inhibition of cathepsin B (unknown origin) assessed as Cbz-Phe-Arg-AMC substrate hydrolysis
[3] = molecular target: Chymotrypsinogen A (Bos taurus) (UniProt P00766); assay: (§2) Inhibition of bovine pancreatic alpha-chymotrypsin activity assessed as Suc-Leu-Leu-Val-Tyr-AMC substrate hydrolysis after 10 mins
In short: (§3)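 Bovine pancreatic α-chymotrypsin in 50 mM Tris pH 8.0 with 100 mM NaCl, 5 mM EDTA and 7.5% DMSO. Suc-Leu-Leu-Val-Tyr-AMC at 75 (final) as substrate. AMC release was followed over 10 min.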

[4] = molecular target: T2, Proteasome Macropain subunit MB1 (Homo sapiens) (UniProt P28074); assay: Inhibition of chymotrypsin-like activity of human 20S proteasome beta 5 subunit assessed as Suc-Leu-Leu-Val-Tyr-AMC substrate hydrolysis at 20 uM after 10 mins by fluorometric analysis; in short: as §1
T2 sequence (whole entry): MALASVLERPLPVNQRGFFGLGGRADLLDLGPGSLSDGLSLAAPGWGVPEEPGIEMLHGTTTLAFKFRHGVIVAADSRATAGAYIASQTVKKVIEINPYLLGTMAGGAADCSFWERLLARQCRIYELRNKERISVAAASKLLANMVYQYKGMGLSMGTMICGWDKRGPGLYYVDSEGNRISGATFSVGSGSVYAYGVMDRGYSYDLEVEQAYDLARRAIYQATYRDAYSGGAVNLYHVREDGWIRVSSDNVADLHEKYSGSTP

NCI60 = assay: Cytotoxicity against human NCI60 cells at 10^-5 M; assay type: functional, cell-based
[5] = molecular target: T3, Proteasome Macropain subunit MB1 (Homo sapiens, UniProt P28074); assay: Inhibition of chymotrypsin-like activity of human 20S proteasome beta 5 subunit assessed as Suc-Leu-Leu-Val-Tyr-AMC substrate hydrolysis after 10 mins by fluorometric analysis
T3 sequence (P28074 whole entry): T2 sequence (whole entry)
In short: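 Human 20S proteasome at 0.004 mg mL-1 final, incubated at 30 °C with varied inhibitor concentrations. Buffer: 50 mM Tris pH 7.5, 10 mM NaCl, 25 mM KCl, 1 mM MgCl2, 0.03% SDS, 5% DMSO. Ki from progress-curve slopes fitted to a 4-parameter IC50 equation, Ki = IC50/(1+[S]/Km), Km measured separately. Mean of three.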

Chymotrypsinogen A = Chymotrypsinogen A (Bos taurus, UniProt P00766); assay: as §2; in short: as §3

Row | Structure (SMILES) | inhibition [1] | inhibition [2] | inhibition [3] | inhibition [4] | Ki [5] | Ki (Chymotrypsinogen A) | Activity (NCI60)
1 | CC(C)C[C@H](NC(=O)[C@H](C)n1ccc2ncccc2c1=O)B(O)O | – | – | – | 100% | – | – | –
2 | CC(C)C[C@H](NC(=O)Cn1cc(Br)c2ncccc2c1=O)B(O)O | – | – | – | 100% | – | – | –
3 | CC(C)CCNC(=O)Cn1cc(Br)c2ncccc2c1=O | – | inactive | inactive | 56% | 0.56 µM | – | inactive
4 | CCN(CC)c1ccn(CC(=O)N[C@@H](CC(C)C)B(O)O)c(=O)c1 | – | – | – | 100% | – | – | –
5 | CC(C)C[C@H](NC(=O)Cn1ccc2c(c1=O)CCCN2C)B(O)O | – | – | – | 84% | – | – | –
6 | CC(C)CCNC(=O)Cn1ccc2ncccc2c1=O | – | inactive | inactive | 10% | – | – | inactive
7 | CC(C)CCNC(=O)Cn1ccc2c(c1=O)CCCN2 | – | inactive | inactive | 45% | 10.1 µM | – | inactive
8 | CC(C)CCNC(=O)[C@H](C)n1ccc2ncccc2c1=O | – | inactive | inactive | 35% | – | – | inactive
9 | CC(C)CCNC(=O)Cn1ccc(N2CCCCC2)cc1=O | – | inactive | inactive | 27% | – | – | inactive
10 | CC(C)CCNC(=O)Cn1ccc2c(c1=O)CCCN2C | – | inactive | inactive | 7% | – | – | inactive
11 | O=C(Cn1ccccc1=O)NC12CC3CC(CC(C3)C1)C2 | > 50% | inactive | inactive | 86% | 7.55 µM | – | inactive
12 | CC(C)CCNC(=O)Cn1ccc(N2CCOCC2)cc1=O | – | inactive | inactive | 42% | 7.67 µM | – | inactive
13 | CCN(CC)c1ccn(CC(=O)NCCC(C)C)c(=O)c1 | – | inactive | inactive | 28% | – | – | inactive

Further lines, with some results ahead:

Row | inhibition [1] | inhibition [2] | inhibition [3] | inhibition [4] | Ki [5] | Ki (Chymotrypsinogen A) | Structure (SMILES) | Activity (NCI60)
14 | > 50% | inactive | inactive | 72% | 1.48 µM | – | COc1ccc(NC(=O)Cn2ccc(Nc3ccccc3)cc2=O)cc1 | inactive
15 | – | – | – | 100% | – | – | CC(C)C[C@H](NC(=O)Cn1ccc2ncccc2c1=O)B(O)O | –
16 | – | inactive | inactive | 21% | – | – | O=C(Cn1ccccc1=O)Nc1ccccc1C(=O)c1ccccc1 | inactive
17 | – | inactive | inactive | 32% | – | – | COc1ccc(NC(=O)Cn2ccccc2=O)cc1 | inactive
18 | – | – | – | 97% | – | – | CC(C)C[C@H](NC(=O)Cn1ccc(Nc2ccccc2)cc1=O)B(O)O | –
19 | – | inactive | – | 67% | 8.03 µM | 6.65 µM | O=C(Cn1ccc(Nc2ccccc2)cc1=O)Nc1ccccc1C(=O)c1ccccc1 | inactive
20 | – | inactive | inactive | 16% | – | – | O=C(Cn1ccc(Nc2ccccc2)cc1=O)NCc1ccccc1 | inactive
21 | – | inactive | inactive | 100% | – | – | CC(C)C[C@H](NC(=O)[C@H](Cc1ccccc1)NC(=O)c1cnccn1)B(O)O | inactive
22 | – | inactive | inactive | 9% | – | – | O=C(Cn1ccc(Nc2ccccc2)cc1=O)Nc1ccccc1 | inactive
23 | – | inactive | inactive | 87% | 0.33 µM | – | CC(C)CCNC(=O)Cn1ccc(Nc2ccccc2)cc1=O | inactive
24 | – | inactive | inactive | 13% | – | – | O=C(Cn1ccc(Nc2ccccc2)cc1=O)NC12CC3CC(CC(C3)C1)C2 | inactive
25 | – | inactive | inactive | 15% | – | – | O=C(Cn1ccccc1=O)NCc1ccccc1 | inactive
26 | – | inactive | inactive | 23% | – | – | O=C(Cn1ccccc1=O)Nc1ccccc1 | inactive
